EBI2 block = EBI2 (human) antagonism | inhibition, % at 5 µM | actives 0.81% (n = 360,000) | AID 651636 | P32249 | EBI2 beta-arrestin recruitment, luminescence, 7a,25-OHC stimulated; in the data active = inhibition above about 38%;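 also: enzyme fragment complementation signal reports receptor beta-arrestin coupling in cells; 0% = agonist plus DMSO wells and 100% = wells without agonist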
APJ antagonist = blocks the human apelin receptor APJ; inhibition, % at 20 µM; actives 0.32% (n = 330,000); P35414; AID 2521; CHO-K1 APJ beta-arrestin complementation, luminescence;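 active = inhibition above about 40% at 20 µM, limit read from the data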;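 also: cells challenged with 10 nM apelin-13 agonist together with compound; plate controls were apelin-13 plus DMSO wells for no effect and DMSO wells lacking apelin-13 for full effect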
APJ agonist = APJ receptor agonism. CHO-K1 APJ PathHunter beta-arrestin, luminescence; 0% DMSO wells, 100% apelin. activation, % at 20 µM. actives 0.11% (n = 330,000). AID 2520;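 active = activation more than six SD over the plate average, tested at 20 µM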;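 also: 0% = DMSO alone and 100% = apelin-13 at 10 nM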
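Test system: CHO-K1 APJ beta-arrestin complementation cell line | Compound: Single test compound dose, 20 µM final, 1% DMSO | Incubation: Compound 90 min 25 °C, reagent 1 h | Measured by: beta-gal luminescence | Read-out basis: APJ–arrestin association signal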
CXCR6 block = CXCR6 (human) receptor inhibition. O00574. CHO-K1 PathHunter CXCR6 beta-arrestin, luminescence. inhibition, % at 20 µM. actives 0.36% (n = 360,000); in the data active = inhibition above about 34%, passing the limit was not always enough;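 also: antagonist mode with CXCL16 agonist at 10 nM final; 0% = 10 nM CXCL16 with DMSO and 100% = unstimulated wells without agonist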
CCR6 antagonist = antagonists of human CCR6 receptor. P51684. actives 0.49% (n = 340,000). CHO-K1 CCR6 PathHunter beta-arrestin, luminescence, CCL20-stimulated. inhibition, % at 20 µM. AID 493098;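 active = compounds whose inhibition of the agonist-driven luminescence signal at 20 µM reaches about 50%, limit read from the data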;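 also: cells stimulated with CCL20 at 14 nM final; plate controls were DMSO with CCL20 for no effect and DMSO without agonist for full effect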
HTR2A ag = activates the mouse 5-HT2A serotonin receptor; P35363; CHO-K1 mHTR2A beta-arrestin complementation, luminescence; percent of 30 µM serotonin response; activation, % at 7.6 µM; actives 0.66% (n = 360,000); AID 624169;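 active = activation above a run cutoff, the mean activation of all tested compounds plus 3 SD, cut at about 14% in these data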;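 also: 0% = plate median of compound wells and 100% = 30 µM serotonin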
Target sequence (P35363 whole entry, looked up): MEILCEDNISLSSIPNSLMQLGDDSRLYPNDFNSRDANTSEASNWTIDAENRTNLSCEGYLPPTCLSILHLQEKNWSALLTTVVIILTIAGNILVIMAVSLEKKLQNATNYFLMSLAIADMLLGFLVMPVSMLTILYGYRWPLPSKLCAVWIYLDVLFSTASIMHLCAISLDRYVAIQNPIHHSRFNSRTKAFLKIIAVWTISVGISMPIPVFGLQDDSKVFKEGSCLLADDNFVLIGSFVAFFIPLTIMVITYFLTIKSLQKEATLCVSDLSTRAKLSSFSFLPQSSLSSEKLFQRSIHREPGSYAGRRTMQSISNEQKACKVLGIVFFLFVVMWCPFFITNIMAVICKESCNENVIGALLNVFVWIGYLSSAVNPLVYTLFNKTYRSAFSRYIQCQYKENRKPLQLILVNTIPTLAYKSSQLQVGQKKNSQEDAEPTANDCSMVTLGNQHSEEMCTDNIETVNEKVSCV
OPRM1 ag = counter-screen for mouse HTR2A agonists: human mu opioid receptor agonists | shares compounds with HTR2A ag | U2OS OPRM1 beta-arrestin PathHunter, luminescence; DMSO 0%, DAMGO 9.3 µM 100% | activation, % at 9.3 µM | actives 5.3% (n = 2,300) | AID 624380;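 active = mean activation above the mean of DMSO-only wells plus 3 SD, cut at about 0.5% in these data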
HTR2A ag conf = confirmation of mouse HTR2A serotonin receptor agonists | activation, % at 7.6 µM | CHO-K1 PathHunter beta-arrestin recruitment, luminescence; DMSO 0%, 30 µM serotonin 100% | actives 19% (n = 2,300) | shares compounds with HTR2A ag;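 active = mean activation across triplicates above the hit threshold derived in the original primary screen, cut at about 15% in these data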
The depositor's hits bear a star; . = no result shown. Shown are actives, neighbours in structure and some others; about 2.1% of the full set was active somewhere.

SMILES	EBI2 block	APJ antagonist	APJ agonist	CXCR6 block	CCR6 antagonist	HTR2A ag	OPRM1 ag	HTR2A ag conf
COc1ccc(OC)c(NC(=O)CSc2nc3[nH]c(=O)[nH]c(=O)c3s2)c1	2.9	.	.	-0.7	7.6	18.3*	-0.7	0.8
COc1ccc(-c2cccc(NS(=O)(=O)c3cccc([N+](=O)[O-])c3)c2)nn1	1.8	-29.4	7.7	-4.5	9.3	17.5*	-0.4	-2.8
COc1ccc(NC(=O)C2Cc3ccccc3O/C2=N\O)cc1 (configuration not stated)	-0.7	.	.	0.1	4.1	0.7	.	.
NC(N)=N/N=C/c1cc([N+](=O)[O-])ccc1O	-1.4	6.4	-11.1	17.2	8.6	1.0	.	.
COc1ccc(C2=NO[C@@](CC(=O)O)(C(=O)Nc3ccc4c(c3)OCCO4)C2)cc1	-11.5	-3.8	5.2	-5.2	-9.0	15.5*	1.0*	2.4
S=C(NCCc1ccccc1)N1CCC2CC1c1cc(-c3ccc4c(c3)OCO4)ccc12 (configuration not stated)	4.2	.	.	-8.6	.	2.7	.	.
COc1cccc(Nc2nc(-c3sc(N)nc3C)cs2)c1	2.1	-33.6	-0.4	-7.4	6.4	2.1	.	.
C#CCOCCOCCOCCNc1nc(N2CCOCC2)nc(N2CCN(C(=O)CCCCCCCCCCNC(=O)[C@@H]([C@H](C)CC)n3cc(CCCCCN)nn3)CC2)n1	-6.1	13.8	0.5	1.0	13.4	6.6	.	.
S=c1[nH]nc(C2CCCCC2)n1Cc1ccccc1	9.3	-3.2	-5.4	2.4	8.4	14.9*	-0.5	-1.8
Nc1nc(CN2CCN(c3ccccn3)CC2)nc(Nc2ccc(Cl)cc2)n1	-4.0	-25.4	3.6	-2.0	-3.9	15.4*	-0.3	72.7*
COc1ccc(OC)c(S(=O)(=O)N(C)CC(=O)Nc2ccccc2OC)c1	5.7	-6.3	-4.0	8.7	15.4	15.9*	-0.6	-4.7
CCCCN(C(=O)CCC(=O)Nc1cc(C)on1)C(C(=O)NC1CCCC1)c1cccc(OC)c1 (configuration not stated)	6.6	-11.9	-1.8	0.2	19.3	14.4*	-0.6	-5.0
Cc1cccc(N2CCN(c3ccc(N4C(=O)CCCC4=O)cc3[N+](=O)[O-])CC2C)c1 (configuration not stated)	5.5	12.5	-0.9	15.6	23.9	14.8*	-0.6	7.2
CC(C)c1ccc(N(CC(=O)NC(C)(C)C)C(=O)CCC(=O)Nc2nccs2)cc1	-4.8	11.8	-1.5	2.3	10.8	29.0*	-0.8	-3.2
CCOC(=O)C1(CCCc2ccccc2)CCN(Cc2ccn[nH]2)CC1	-22.9	0.6	-4.3	5.4	-1.9	14.8*	-0.5	-5.4
COc1cccc(COC(=O)C(Cc2ccccc2)NC(=O)c2ccco2)c1 (configuration not stated)	1.3	.	.	-7.4	.	16.8*	-0.2	8.6
COc1ccccc1NS(=O)(=O)c1cccc(C(=O)NNC(=O)c2ccc(O)c(Cl)c2)c1	-4.4	24.5	3.6	-10.5	2.4	15.8*	-0.5	-3.0
CCOC(=O)CNC(=S)N(CCCN1CCCC1)Cc1cccs1	-0.1	14.3	-9.0	2.1	23.1	29.2*	-0.5	9.7
CC1=C(C(=O)N(C(C)C)C(C)C)CC(CC(=O)NCCN2CCOCC2)C(=O)N1CCC1=CCCCC1 (configuration not stated)	-4.7	.	.	-0.4	.	15.8*	-0.3	-4.1
COc1ccc(CC(=O)Nc2ccc(-c3noc(-c4ccccc4OC)n3)cc2)cc1	14.2	0.9	1.0	-0.7	12.5	18.2*	3.0*	10.4
COc1cccc(C(=O)NNC(=O)CCN2CCN(c3ccccc3)CC2)c1	0.3	6.4	1.2	7.0	9.8	23.0*	-0.8	48.2*
BrC(=C\c1ccccc1)/C=N/N1CCN(Cc2ccccc2)CC1	6.5	-1.4	0.0	-0.6	-7.4	19.7*	-0.7	-2.9
CN(C)c1ccc(C(C(=O)NCc2ccccc2)N(Cc2cccnc2)C(=O)c2snc(C(N)=O)c2N)cc1 (configuration not stated)	-19.1	-25.0	1.5	-5.3	4.3	18.6*	-0.6	-1.4
COc1ccccc1CNc1nc(NCc2ccccc2)nc2ccsc12	-2.1	.	.	-0.5	.	-7.7	.	.
C[C@@H]1CN([C@@H](C)CO)C(=O)CCCn2nncc2CO[C@@H]1CN(C)C(=O)Nc1ccc2c(c1)OCO2	-9.4	.	.	-7.9	.	8.9	.	.
SMILES	EBI2 block	APJ antagonist	APJ agonist	CXCR6 block	CCR6 antagonist	HTR2A ag	OPRM1 ag	HTR2A ag conf
CN1CCN(NC(=O)/C=C/c2ccc(C(C)(C)C)cc2)CC1	6.6	10.7	-6.3	-1.7	-2.7	-1.4	.	.
COCCn1cnnc1SCC(=O)Nc1sc2c(c1C#N)CCC2	-7.0	1.4	-2.7	4.7	-3.5	17.3*	-0.6	-0.2
O=C(O)/C=C/C(=O)NCCc1ccccc1	-2.0	-6.2	-2.8	-9.2	-0.2	2.7	.	.
C=C(C)C1CC=C(CN2CCC(C(=O)OCC)CC2)CC1 (configuration not stated)	-8.6	3.1	-6.5	0.2	15.4	17.8*	-0.2	26.1*
CC(C)NC(=O)CN1CCN(C(c2ccnc3ccccc23)c2nnnn2-c2ccc3c(c2)OCCO3)CC1 (configuration not stated)	1.3	.	.	-6.5	.	3.2	.	.
COc1ccc(N(CC(=O)NCCSc2ccccn2)S(=O)(=O)c2ccccc2)cc1OC	-6.5	3.9	-3.6	7.8	-4.5	3.0	.	.
CSc1ncnc2c1ncn2CCCNCCCN1CCCC1=O	-5.2	.	.	-0.3	.	-4.0	.	.
CC(C)(c1ccccc1)c1ccc(OCC(O)CNC2CCN(Cc3ccccc3)CC2)cc1 (configuration not stated)	-5.9	16.3	-0.3	-10.3	6.1	-2.4	.	.
CC(=O)N(c1ccccc1C)C1CCCC1	-6.9	5.5	1.4	-3.6	6.1	1.5	.	.
COc1ccc(CCNC(=O)C(=O)c2cn(CC(=O)N3CCCC3)c3ccccc23)cc1	13.8	.	.	4.0	.	-1.5	.	.
CC(=O)NC(=S)NNC(=O)CCc1ccccc1	-0.3	22.8	-3.8	17.0	-1.3	2.7	.	.
O=C(NC1CCCc2ccccc21)C1CCCN(S(=O)(=O)c2cnc[nH]2)C1 (configuration not stated)	-5.0	-7.7	-1.7	-7.0	7.8	11.1	.	.
Cc1ccc(CNCC(O)(c2ccccc2)c2ccccc2)cc1	6.8	-9.7	-1.6	-0.7	5.2	19.7*	0.1	-3.7
